Measured values collected from several papers.
Target: Calcium/calmodulin-dependent protein kinase type IV (CAMK4, Homo sapiens, UniProt Q16566)
Residues used in one study (Q16566 1-473): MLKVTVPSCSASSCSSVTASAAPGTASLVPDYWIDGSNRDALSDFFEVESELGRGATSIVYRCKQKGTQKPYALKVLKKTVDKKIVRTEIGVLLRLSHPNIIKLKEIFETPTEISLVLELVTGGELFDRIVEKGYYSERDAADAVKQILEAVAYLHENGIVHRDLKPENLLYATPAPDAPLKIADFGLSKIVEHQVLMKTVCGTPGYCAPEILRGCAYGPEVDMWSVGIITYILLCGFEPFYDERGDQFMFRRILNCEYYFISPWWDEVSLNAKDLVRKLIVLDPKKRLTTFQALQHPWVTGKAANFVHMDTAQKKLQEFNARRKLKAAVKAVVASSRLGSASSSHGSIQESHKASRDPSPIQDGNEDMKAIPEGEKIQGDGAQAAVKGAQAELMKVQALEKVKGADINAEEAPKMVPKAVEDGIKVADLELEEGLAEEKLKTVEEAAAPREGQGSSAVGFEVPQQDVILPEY

SMILES | test | setting | measurement | result
Cn1c2c(c3ccc(Cl)c(Cl)c31)C(C#N)C1(CCOCC1)NC2=O (centres unmarked) | thermal stability, DSF | 10 µM | ΔTm | 0 °C
Cc1nccc(COC(=O)N2C[C@@H]3[C@@H](CNC(=O)c4ccc5[nH]nnc5c4)[C@@H]3C2)n1 | cell-free assay, competition with immobilised ligand | 1 µM | remaining binding | 95%
CN(C)C1CCN(CC#Cc2nn(C3CCCC3)c3nc(NCc4ccccc4)ncc23)C1 (centres unmarked) | enzyme activity, inhibitor, FRET | 1 µM | inhibition | 7%
Cn1c2c(Cl)c(Cl)ccc2c2cc[nH]c(=O)c21 | thermal stability, DSF | 10 µM | ΔTm | 0.4 °C
Cc1sc(C(=O)NC2COC2)cc1-n1cc(NC(=O)Nc2c(F)cccc2Cl)cn1 | enzyme activity, inhibitor | 10 µM | remaining activity | 98.5%
CNc1cccc2cc(C(=O)Nc3ccc(C(=O)O)cc3)c(=O)[nH]c12 | enzyme activity, inhibitor | 10 µM | inhibition | 11%
O=C(O)[C@H]1[C@H](Cn2nnc3ccccc3c2=O)CC[C@@H]1C(=O)c1ccc(OCCC2CCOCC2)cc1 | cell-free assay, competition with immobilised ligand | 1 µM | remaining binding | 78%
CCN1CCC2(CC1)NC(=O)c1c(c3ccc(Cl)c(Cl)c3n1C)C2C#N (racemic) | thermal stability, DSF | 10 µM | ΔTm | 0.1 °C
O=C1Nc2ccc(Cl)cc2C1=Cc1cc(Cl)c(O)c(Cl)c1 | cell-free assay | 0.5 µM | remaining signal | 96.8%
Cc1cnc(NC2CCOCC2)nc1-n1cnc(C(=O)NC(CN)c2cc(F)cc(Cl)c2)c1 (centres unmarked) | enzyme activity, inhibitor, radiometric | 1 µM | remaining activity | 49%
Cn1c2c(c3ccc(Cl)c(Cl)c31)C(C#N)C1(CCCCC1)NC2=O (racemic) | thermal stability, DSF | 10 µM | ΔTm | 0.7 °C
Cc1ccc(C(=O)Nc2ccc(CN3CCN(C)CC3)c(C(F)(F)F)c2)cc1C#Cc1cnc2cccnn12 | enzyme activity, inhibitor | 23.5 nM | remaining activity | 100%
O=C(O)c1cc(-c2ccc(C3CCNCC3)cc2)c2ccc(-c3ccc(C(F)(F)F)cc3)cc2c1 | cell-free assay, competition with immobilised ligand | 1 µM | remaining binding | 100%
CCN(CC)CCNC(=O)c1c(C)[nH]c(/C=C2\C(=O)Nc3ccc(F)cc32)c1C | enzyme activity, inhibitor | 10 µM | inhibition | 87%
CC1=C(C#N)C(c2ccc3c(c2)c(NC(=O)c2ccccc2C)nn3C)C(C#N)=C(C)N1 | cell-free assay, competition with immobilised ligand | 1 µM | remaining binding | 70%
CS(=O)(=O)CCNCc1ccc(-c2ccc3ncnc(Nc4ccc(OCc5cccc(F)c5)c(Cl)c4)c3c2)o1 | cell-free assay | 0.5 µM | remaining signal | 107%

SMILES | test | setting | measurement | result
Nc1ncnc2occ(-c3ccc(NC(=O)Nc4cc(C(F)(F)F)ccc4F)cc3)c12 | cell-free assay, inhibitor | 20 µM | remaining signal | 1.5%
CC/C(=N\NC(=O)NCc1cccc(O)c1)c1ccc(O)c(C)c1O | enzyme activity, inhibitor | 0.1 µM | inhibition | 1.3%
COc1cccc(CNC(=O)c2nc3scc(COCc4ccc(C(=O)O)cc4)c3c(=O)[nH]2)c1 | cell-free assay, competition with immobilised ligand | 1 µM | remaining binding | 100%
Cn1c2c(c3ccc(Cl)c(Cl)c31)C(C#N)C1(CCNCC1)NC2=O (racemic) | thermal stability, DSF | 10 µM | ΔTm | -0.1 °C
COc1cc(Cl)c(C(=O)N[C@@H](CN[C@H]2CC[C@@H](N)CC2)Cc2ccc(C#N)cc2)cc1-c1ccc(CN[C@H](C)c2ccc(C)cc2)o1 | enzyme activity, inhibitor | 1 µM | remaining activity | 92%
Cn1c2c(Cl)c(Cl)ccc2c2cn[nH]c(=O)c21 | thermal stability, DSF | 10 µM | ΔTm | 0.1 °C
Cc1c[nH]c2nccc(Oc3c(F)cc(Nc4cc(Cl)nc(N)n4)cc3F)c12 | cell-free assay, competition with immobilised ligand | 0.1 µM | remaining binding | 100%
CNC(=O)c1cc(Oc2ccc(NC(=O)Nc3ccc(Cl)c(C(F)(F)F)c3)cc2)ccn1 | enzyme activity, inhibitor | 10 µM | inhibition | 10%
Oc1cccc(-c2nc(N3CCOCC3)c3oc4ncccc4c3n2)c1 | cell-free assay | 0.5 µM | remaining signal | 103%
COc1ccc2c(c1)O[C@@H](c1ccc(OC)c(OC)c1)C[C@H]2NC(=O)C1(c2ccc3c(c2)OC(F)(F)O3)CC1 | cell-free assay, competition with immobilised ligand | 1 µM | remaining binding | 89%
O=C(O)c1ccc2c3c1cccc3c(=O)n1c3ccccc3nc21 | cell-free assay | 0.5 µM | remaining signal | 101%
CC(C)c1ccc(NC(=O)c2cccs2)c(-c2nc3ccccc3[nH]c2=O)c1 | enzyme activity, inhibitor | 1 µM | activity vs control | 116%
O=C(Nc1cnn(-c2csc(C(=O)NC3COC3)c2)c1)Nc1ccccc1Cl | enzyme activity, inhibitor | 5 µM | remaining activity | 114%
COc1cc2c(N3CCN(C(=O)Nc4ccc(OC(C)C)cc4)CC3)ncnc2cc1OCCCN1CCCCC1 | cell-free assay | 0.5 µM | remaining signal | 99.3%
Cn1nc(C(=O)NCc2ccc(C(=O)O)cc2)cc1-c1ccc2[nH]ccc2c1 | cell-free assay, competition with immobilised ligand | 0.1 µM | remaining binding | 92%
COc1cc2ncnc(Nc3ccc(Oc4ccccc4)cc3C)c2cc1OC | enzyme activity, inhibitor | 1 µM | inhibition | -20%
